Test results published in ChEMBL document CHEMBL5236602, “Synthesis and Characterization of NUC-7738, an Aryloxy Phosphoramidate of 3'-Deoxyadenosine, as a Potential Anticancer Agent” (J Med Chem, 2022).
Active and inactive are the calls of the source. No cut-off for these calls is given here.

Legend:
[1] = test system: CCRF-CEM; experiment: Cytotoxicity against human CCRF-CEM cells assessed as cell death incubated for 72 hrs by MTS assay; assay type: functional; settings: read-out: LC50 (the source's name)
Summary of the method: (§1)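 Contracted MTS assay. Cells seeded the day before treatment and exposed 72 h to nine serial concentrations (3.16-fold steps, top 198 μM), tested in duplicate. MTS added, then 4 h at 37 °C and absorbance read. LC50 is the concentration killing 50% of cells. MI% is the maximum inhibition over the tested range.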

[2] = test system: HL-60; experiment: Cytotoxicity against human HL-60 cells assessed as maximum cell growth inhibition incubated for 72 hrs by MTS assay relative to control; assay type: functional
Summary of the method: (§2)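 Cells from the 20-line panel were seeded the day before dosing, then exposed to compound for 72 h. MTS was added, followed by 4 h at 37 °C, and absorbance was read. Nine serial 3.16-fold dilutions were tested, top 198 μM, in duplicate. MI% is the maximum inhibitory effect across the tested concentration range.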

[3] = test system: KG-1; experiment: Cytotoxicity against human KG-1 cells assessed as cell death incubated for 72 hrs by MTS assay; assay type: functional; summary of the method: as §1
[4] = test system: KG-1; experiment: Cytotoxicity against human KG-1 cells assessed as maximum cell growth inhibition incubated for 72 hrs by MTS assay relative to control; assay type: functional; summary of the method: as §2
[5] = test system: MOLT-4; experiment: Cytotoxicity against human MOLT-4 cells assessed as cell death incubated for 72 hrs by MTS assay; assay type: functional; settings: read-out: LC50 (the source's name); summary of the method: as §1
[6] = test system: MOLT-4; experiment: Cytotoxicity against human MOLT-4 cells assessed as maximum cell growth inhibition incubated for 72 hrs by MTS assay relative to control; assay type: functional; summary of the method: as §2
[7] = test system: K562; experiment: Cytotoxicity against human K562 cells assessed as cell death incubated for 72 hrs by MTS assay; assay type: functional; settings: read-out: LC50 (the source's name); summary of the method: as §1
[8] = test system: MV4-11; experiment: Cytotoxicity against human MV4-11 cells assessed as cell death incubated for 72 hrs by MTS assay; assay type: functional; settings: read-out: LC50 (the source's name); summary of the method: as §1
[9] = test system: MV4-11; experiment: Cytotoxicity against human MV4-11 cells assessed as maximum cell growth inhibition incubated for 72 hrs by MTS assay relative to control; assay type: functional; summary of the method: as §2
[10] = test system: THP-1; experiment: Cytotoxicity against human THP-1 cells assessed as cell death incubated for 72 hrs by MTS assay; assay type: functional; settings: read-out: LC50 (the source's name); summary of the method: as §1
[11] = test system: HEL 92.1.7; experiment: Cytotoxicity against human HEL 92.1.7 cells assessed as cell death incubated for 72 hrs by MTS assay; assay type: functional; settings: read-out: LC50 (the source's name); summary of the method: as §1
[12] = test system: NCI-H929; experiment: Cytotoxicity against human NCI-H929 cells assessed as cell death incubated for 72 hrs by MTS assay; assay type: functional; settings: read-out: LC50 (the source's name); summary of the method: as §1
[13] = test system: NCI-H929; experiment: Cytotoxicity against human NCI-H929 cells assessed as maximum cell growth inhibition incubated for 72 hrs by MTS assay relative to control; assay type: functional; summary of the method: as §2
[14] = test system: RPMI-8226; experiment: Cytotoxicity against human RPMI-8226 cells assessed as cell death incubated for 72 hrs by MTS assay; assay type: functional; settings: read-out: LC50 (the source's name); summary of the method: as §1
[15] = test system: RPMI-8226; experiment: Cytotoxicity against human RPMI-8226 cells assessed as maximum cell growth inhibition incubated for 72 hrs by MTS assay relative to control; assay type: functional; summary of the method: as §2
[16] = test system: Jurkat; experiment: Cytotoxicity against human Jurkat cells assessed as cell death incubated for 72 hrs by MTS assay; assay type: functional; settings: read-out: LC50 (the source's name); summary of the method: as §1
[17] = test system: Z-138; experiment: Cytotoxicity against human Z138 cells assessed as maximum cell growth inhibition incubated for 72 hrs by MTS assay relative to control; assay type: functional; summary of the method: as §2
[18] = test system: RL; experiment: Cytotoxicity against human RL cells assessed as cell death incubated for 72 hrs by MTS assay; assay type: functional; settings: read-out: LC50 (the source's name); summary of the method: as §1
[19] = Cytotoxicity against human HS 445 cells assessed as maximum cell growth inhibition incubated for 72 hrs by MTS assay relative to control; assay type: functional; summary of the method: as §2
[20] = test system: HepG2; experiment: Cytotoxicity against human HepG2 cells assessed as cell death incubated for 72 hrs by MTS assay; assay type: functional; settings: read-out: LC50 (the source's name); summary of the method: as §1
[21] = test system: MCF7; experiment: Cytotoxicity against human MCF7 cells assessed as maximum cell growth inhibition incubated for 72 hrs by MTS assay relative to control; assay type: functional; summary of the method: as §2
[22] = test system: BXPC-3; experiment: Cytotoxicity against human BXPC-3 cells assessed as cell death incubated for 72 hrs by MTS assay; assay type: functional; settings: read-out: LC50 (the source's name); summary of the method: as §1
[23] = test system: BXPC-3; experiment: Cytotoxicity against human BXPC-3 cells assessed as maximum cell growth inhibition incubated for 72 hrs by MTS assay relative to control; assay type: functional; summary of the method: as §2
[24] = test system: HT-29; experiment: Cytotoxicity against human HT-29 cells assessed as cell death incubated for 72 hrs by MTS assay; assay type: functional; settings: read-out: LC50 (the source's name); summary of the method: as §1
[25] = test system: HT-29; experiment: Cytotoxicity against human HT-29 cells assessed as maximum cell growth inhibition incubated for 72 hrs by MTS assay relative to control; assay type: functional; summary of the method: as §2
[26] = test system: SW-620; experiment: Cytotoxicity against human SW620 cells assessed as cell death incubated for 72 hrs by MTS assay; assay type: functional; settings: read-out: LC50 (the source's name); summary of the method: as §1
[27] = test system: RL; experiment: Potency index, ratio of 3'-Deoxyadenosine LC50 to test compound LC50 for cytotoxicity against human RL cells assessed as cell death incubated for 72 hrs by MTS assay; assay type: functional
[28] = test system: HL-60; experiment: Potency index, ratio of 3'-Deoxyadenosine LC50 to test compound LC50 for cytotoxicity against human HL-60 cells assessed as cell death incubated for 72 hrs by MTS assay; assay type: functional
[29] = test system: K562; experiment: Potency index, ratio of 3'-Deoxyadenosine LC50 to test compound LC50 for cytotoxicity against human K562 cells assessed as cell death incubated for 72 hrs by MTS assay; assay type: functional
[30] = test system: Jurkat; experiment: Potency index, ratio of 3'-Deoxyadenosine LC50 to test compound LC50 for cytotoxicity against human Jurkat cells assessed as cell death incubated for 72 hrs by MTS assay; assay type: functional
[31] = test system: CCRF-CEM; experiment: Potency index, ratio of 3'-Deoxyadenosine LC50 to test compound LC50 for cytotoxicity against human CCRF-CEM cells assessed as cell death incubated for 72 hrs by MTS assay; assay type: functional
[32] = Prodrug conversion in human CCRF-CEM cells assessed as fold increase in 3'-dATP level at 50 uM incubated for 2 hrs by LC-MS/MS analysis relative to 3'-Deoxyadenosine; assay type: ADME, cell-based
[33] = Prodrug conversion in human K562 cells assessed as fold increase in 3'-dATP level at 50 uM incubated for 2 hrs by LC-MS/MS analysis relative to 3'-Deoxyadenosine; assay type: ADME, cell-based; settings: k562, 2 h
[34] = Prodrug conversion in human HL-60 cells assessed as fold increase in 3'-dATP level at 50 uM incubated for 2 hrs by LC-MS/MS analysis relative to 3'-Deoxyadenosine; assay type: ADME, cell-based; settings: hl-60, 2 h
[35] = Prodrug conversion in human RL cells assessed as fold increase in 3'-dATP level at 50 uM incubated for 2 hrs by LC-MS/MS analysis relative to 3'-Deoxyadenosine; assay type: ADME, cell-based
[36] = test system: CCRF-CEM; experiment: Cytotoxicity against deoxynucleotidyl transferase-positive human CCRF-CEM cells assessed as cell death preincubated with adenosine deaminase inhibitor, EHNA for 5 mins followed by compound addition and […]; assay type: functional, cell-based
[37] = test system: RL; experiment: Cytotoxicity against deoxynucleotidyl transferase-negative human RL cells assessed as cell death preincubated with adenosine deaminase inhibitor, EHNA for 5 mins followed by compound addition and […]; assay type: functional, cell-based
[38] = Metabolic stability in pooled cryopreserved human hepatocytes assessed as intrinsic clearance measured per 10^6 cells at 1 uM incubated for 60 mins by HPLC-MS/MS analysis; assay type: ADME, cell-based, Hepatocyte; settings: 1 h
Summary of the method: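 Pooled cryopreserved human hepatocytes were thawed, washed and resuspended in Krebs–Henseleit buffer, pH 7.3. Compound was added at 1 μM final and incubated 0 and 60 min at 37 °C/5% CO2. Reactions were stopped with acetonitrile, centrifuged, and the supernatant analysed by HPLC-MS/MS.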

[39] = test system: Leukemic stem cell; experiment: Cytotoxicity against human leukemic stem cells (Lin-/CD34+/CD38-/CD123+) in myeloid leukemia cell line KG-1a assessed as reduction in LSC population at >1 uM incubated for 72 hrs

Question: What does the source list for C[C@@H](NP(=O)(OC[C@@H]1C[C@@H](O)[C@H](n2cnc3c(N)ncnc32)O1)Oc1cccc2ccccc12)C(=O)OCc1ccccc1 (some centres undefined)?
Answer: CC50 [1]: 1.17 µM; Imax [2]: 100%; LC50 [3]: 11.03 µM; Imax [4]: 100%; CC50 [5]: 0.32 µM; Imax [6]: 100%; CC50 [7]: 4.93 µM; CC50 [8]: 1.48 µM; Imax [9]: 99%; CC50 [10]: 46.5 µM; CC50 [11]: 2.94 µM; CC50 [12]: 3.38 µM; Imax [13]: 99%; CC50 [14]: 19 µM; Imax [15]: 102%; CC50 [16]: 0.9 µM; Imax [17]: 100%; CC50 [18]: 1.68 µM; Imax [19]: 96%; CC50 [20]: 11.5 µM; Imax [21]: 99%; CC50 [22]: 74 µM; Imax [23]: 90%; CC50 [24]: 7.52 µM; Imax [25]: 98%; CC50 [26]: 11.4 µM; RatioLC50 [27]: 3; RatioLC50 [28]: 3; RatioLC50 [29]: 3; RatioLC50 [30]: 200; RatioLC50 [31]: 3; fold change (FC) [32]: 3; fold change (FC) [33]: 3; fold change (FC) [34]: 3; fold change (FC) [35]: 3; Activity [36]: Active; Activity [37]: Active; CLint [38]: 20.8 µL/min/1e6 cells; Activity [39]: inactive
